# High-throughput results (PubChem)
# Shown are actives, neighbours in structure and some others; about 3.1% of the full set was active somewhere.
# GPR7 antagonist – human neuropeptides B/W receptor 1 antagonism; P48145; GPR7-expressing cells, fluorescence antagonist assay; inhibition, % at 4.4 µM; 290,000 compounds, 1.1% hits; AID 1861; in the data active = inhibition above about 16%, passing the limit was not always enough;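 note: cells stimulated with the agonist NPW; 0% = agonist with vehicle and 100% = vehicle without agonist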
# CHO parental Ca – counter-screen for OX1R antagonists: effect in parental CHO cells; parental CHO-K1, ATP-induced calcium, Fluo-8 fluorescence; inhibition, % at 5.6 µM; 330,000 compounds, 0.63% hits; AID 463079;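 active = inhibition above that plate's mean sample inhibition plus 3 SD, cut at about 26% in these data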;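 note: 0% = ATP-challenged DMSO wells and 100% = DMSO wells without ATP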
#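 Measured by: calcium-sensitive Fluo-8 fluorescence / Test system: CHO parental line / Controls: ATP-challenged DMSO wells low, unchallenged DMSO wells high / Measure: % inhibition / Compound: single nominal dose of 5.6 µM per compound / Replicates: single well per compound, no replicates / Reagent: ATP as calcium-mobilizing challenge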
# OX1R antag-1 – antagonists of human orexin 1 receptor. CHO/OX1R cells, Fluo-8 calcium fluorescence, orexin A. inhibition, % at 5 µM. 330,000 compounds, 0.43% hits. AID 434989;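 active = inhibition above its plate's threshold, mean inhibition of all tested compounds on the plate plus 3 SD, cut at about 37% in these data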;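 note: 0% = orexin A challenge wells and 100% = SB-334867-A antagonist wells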
# OX1R antag-2 – antagonists of human orexin 1 receptor (OX1R); O43613; OX1R-expressing cells, FRET antagonist read-out; inhibition, % at 6.6 µM; AID 485270; 330,000 compounds, 1.8% hits; in the data active = inhibition mostly above about 38%, no sharp cut-off; inactive = mostly below about 40%;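 note: 0% = agonist challenge alone and 100% = reference antagonist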
# GalR3 antagonist – antagonists of human GalR3 | O60755 | HEK293 GalR3-CNG cAMP membrane potential fluorescence; galR3 body fused to GalR1 C-terminus | inhibition, % at 3 µM | 360,000 compounds, 0.44% hits | AID 651719;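 active = inhibition above the screen-wide average plus 3 SD, cut at about 13% in these data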;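 note: forskolin and galanin both at EC90 stimulate the cells; cAMP rise reported by CNG channel membrane potential dye signal; 0% = forskolin plus galanin with DMSO and 100% = forskolin alone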
# Target sequence (O60755 1-299 limits assumed): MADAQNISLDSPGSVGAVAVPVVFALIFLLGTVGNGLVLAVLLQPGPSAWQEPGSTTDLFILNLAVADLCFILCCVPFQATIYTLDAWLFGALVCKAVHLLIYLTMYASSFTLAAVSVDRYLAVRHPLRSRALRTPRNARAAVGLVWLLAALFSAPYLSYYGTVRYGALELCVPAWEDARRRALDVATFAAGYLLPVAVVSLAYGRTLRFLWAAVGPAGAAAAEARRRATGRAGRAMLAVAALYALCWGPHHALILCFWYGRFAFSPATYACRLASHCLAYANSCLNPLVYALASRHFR
# * marks the source's active call; other numbers are inactive results; . = no result given.
SMILES,GPR7 antagonist,CHO parental Ca,OX1R antag-1,OX1R antag-2,GalR3 antagonist
CCCc1ccc(Oc2cn[nH]c2-c2ccc(O)cc2O)cc1,-7.3,34.7*,22.0,-6.2,-6.1
Cc1cc(C)cc(N(C(=O)Cc2cccs2)C(C(=O)NC2CCCCC2)c2ccccn2)c1 (centres undefined),-6.5,-16.8,-5.7,64.9*,-3.5
O=C(COC(=O)c1ccccc1F)NNC(=O)c1ccccc1,.,9.4,4.4,12.3,-0.1
[O-][N+](=Cc1c(Cl)cccc1Cl)CC1(O)CCCCC1,.,.,.,.,5.2
COc1cc(CC(=O)Nc2sccc2C(N)=O)cc(OC)c1OC,-11.5,-24.2,4.8,34.9,-0.8
CN(C)C(=O)c1ccc(-c2n[nH]c(=O)c3ccccc23)cc1,-21.8,-3.8,0.1,24.1,-4.8
Cn1c2ccccc2c(=O)c2cc(C#Cc3ccc(N)cc3)ccc21,7.3,-16.7,-31.4,57.6*,-3.8
O=C(N[C@@H](Cc1cccnc1)C(=O)N1CCC[C@H]1C(=O)NCCc1ccccc1Cl)c1ccccc1,.,.,.,.,-4.4
CC1=CC(=O)C=C(C)C1=NOS(=O)(=O)c1ccccc1,39.8*,.,.,.,-1.5
O=S(=O)(NCc1csc(-c2cccnc2)n1)c1ccc(Br)cc1,8.0,-20.3,-10.7,38.4*,0.1
Cc1cc(C)nc(NC(N)=NC2CCCCC2)n1,-4.4,6.0,-2.9,-2.9,2.5
C=CCSc1nnc(-c2ccc([N+](=O)[O-])cc2)o1,-4.7,-2.0,-8.7,41.9,-4.8
COc1cc(/C=C(\C#N)c2nc3ccccc3[nH]2)ccc1OC(=O)c1ccco1,2.2,2.1,14.2,70.7*,7.9
CN(N=Cc1ccccc1O)C(=O)c1ccccc1N,.,.,.,.,-9.4
CCN(CC)C(=O)c1cc([N+](=O)[O-])cc2c1-c1ccc([N+](=O)[O-])cc1C2=C(C#N)C#N,-5.9,-15.5,-27.4,70.6*,-1.6
CCc1ccccc1N1C(=O)CN(Cc2cc(OC)c(OC)c(OC)c2)C1=S,5.3,-15.2,-5.6,37.2*,-9.5
C[C@H](CO)N1C[C@H](C)[C@@H](CN(C)Cc2ccccc2)OCc2cnnn2CCCC1=O,.,.,.,.,4.2
COc1cc(-c2nc3cnccn3c2Nc2ccc(C(C)C)cc2)ccc1O,-8.8,37.4*,-7.6,-3.1,-7.5
COc1ccc(-c2cc(C(=O)OCC(=O)N(C)C)c3ccccc3n2)cc1,17.8*,-9.4,-29.9,42.7,-2.1
COc1ccc(OC2(C)CCN(Cc3ccc(-c4ccccc4)o3)C2)cc1 (centres undefined),.,.,.,.,-4.6
C=CCOCCN(C)C1=NS(=O)(=O)c2cc([N+](=O)[O-])ccc21,-3.2,-2.9,-4.6,72.0*,-5.6
Cc1cc(C)cc(NC(=O)c2ccc(CNc3c(N4CCCC4)c(=O)c3=O)cc2)c1,-7.7,0.8,-18.9,2.2,-6.1
Nc1ccc2oc(-c3cc(Br)ccc3Cl)nc2c1,-16.3,-15.6,-4.7,47.3*,.
O=C1c2cccc3cc([N+](=O)[O-])cc(c23)C(=O)N1CCN1CCCC1,-7.5,.,.,.,-8.5
CCc1ccc(-c2cc(C)no2)cc1S(=O)(=O)N1CCOc2ccc(C)cc21,-9.6,-9.3,-3.4,28.7,0.4
SMILES,GPR7 antagonist,CHO parental Ca,OX1R antag-1,OX1R antag-2,GalR3 antagonist
O=C(c1cccc(S(=O)(=O)N2CCN(c3ccc(F)cc3)CC2)c1)N1CCN(c2ccccc2O)CC1,.,.,.,.,8.8
CN(C)S(=O)(=O)c1cccc(NC(=O)CNc2cccc(S(=O)(=O)N3CCCCC3)c2)c1,.,.,.,.,-8.6
O=C1c2ccc([N+](=O)[O-])cc2C(=O)N1Cc1cccnc1,-16.1,-2.2,-17.7,76.5*,-2.6
CC(C)Oc1ccc(F)cc1-c1cc(C(=O)N2CCc3ccccc3C2)[nH]n1,.,.,.,.,-5.8
CC(=O)CC(=O)NC(=NC1CCCCC1)Nc1nc(C)cc(C)n1,20.5*,1.8,-7.0,16.3,-4.8
CCOC(=O)C1(Cc2ccccc2)CCN(Cc2cccc3c2OCO3)CC1,20.2,-16.1,7.9,71.9*,-12.0
CN(Cc1ccco1)S(=O)(=O)c1nnc(NC(=O)c2cccc(Cl)c2)s1,7.8,29.3*,-3.6,27.5,-3.1
O=C(COc1ccc(Cl)cc1)Nc1ncc([N+](=O)[O-])s1,7.6,.,.,.,-0.1
Cc1ccc(C)c(C(=O)c2ccccc2NC(=O)c2ccccn2)c1,-2.2,-3.5,-32.9,4.3,-10.1
CCCSc1cc(NCCOC(=O)CCC)c([N+](=O)[O-])c2nonc12,-3.9,-9.2,-12.2,66.4*,2.5
